Assay [1] is described as follows: Displacement of [3H]YM-09-151-2 from D2-like receptor in pig striatal membrane. The format is cell membranes, Sus scrofa, Striatum. Put shortly:
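Pig striatal membranes (about 200 µg protein) in Tris–HCl pH 7.4 with protease inhibitors, incubated to equilibrium (60 min, 30 °C) with 0.3 nM [3H]YM-09-151-2 and at least six compound concentrations. Nonspecific binding defined with 2.5 mM dopamine. Filtration, scintillation counting. IC50 converted to Ki by Cheng–Prusoff; 3–5 experiments in triplicate. Radioligand Kd 0.40 nM.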
(In general: Loss of bound radioactivity is the signal in a displacement assay; it reports binding, not function.)

Assay [2] addresses T1, Adrenergic receptor alpha-2 (Rattus norvegicus, UniProt P22086+P19328+P22909).
T1 sequence (P22086 whole entry): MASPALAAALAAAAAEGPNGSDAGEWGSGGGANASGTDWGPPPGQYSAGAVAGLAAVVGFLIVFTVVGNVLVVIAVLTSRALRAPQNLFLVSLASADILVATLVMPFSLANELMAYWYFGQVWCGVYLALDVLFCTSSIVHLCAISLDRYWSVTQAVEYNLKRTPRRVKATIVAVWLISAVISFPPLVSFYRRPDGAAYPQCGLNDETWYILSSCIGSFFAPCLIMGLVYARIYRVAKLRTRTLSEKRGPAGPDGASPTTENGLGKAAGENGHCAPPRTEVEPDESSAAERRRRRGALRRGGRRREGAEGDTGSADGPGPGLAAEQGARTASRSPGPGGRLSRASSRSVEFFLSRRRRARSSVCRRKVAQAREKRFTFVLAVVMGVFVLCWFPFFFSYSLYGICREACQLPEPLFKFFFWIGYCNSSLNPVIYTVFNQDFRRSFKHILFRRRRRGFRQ
T1 sequence (P19328 whole entry): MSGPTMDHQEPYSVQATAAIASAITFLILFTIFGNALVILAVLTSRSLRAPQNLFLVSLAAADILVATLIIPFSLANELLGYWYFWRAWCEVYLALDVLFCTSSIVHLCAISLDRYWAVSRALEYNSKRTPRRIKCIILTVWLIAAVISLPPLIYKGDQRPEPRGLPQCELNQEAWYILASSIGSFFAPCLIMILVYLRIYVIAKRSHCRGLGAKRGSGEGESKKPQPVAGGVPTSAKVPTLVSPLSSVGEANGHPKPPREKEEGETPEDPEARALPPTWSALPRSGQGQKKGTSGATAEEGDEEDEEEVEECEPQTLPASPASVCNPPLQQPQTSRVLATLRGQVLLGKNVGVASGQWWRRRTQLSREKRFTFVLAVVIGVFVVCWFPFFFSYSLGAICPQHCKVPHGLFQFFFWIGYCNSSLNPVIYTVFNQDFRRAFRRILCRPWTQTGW
T1 sequence (P22909 whole entry): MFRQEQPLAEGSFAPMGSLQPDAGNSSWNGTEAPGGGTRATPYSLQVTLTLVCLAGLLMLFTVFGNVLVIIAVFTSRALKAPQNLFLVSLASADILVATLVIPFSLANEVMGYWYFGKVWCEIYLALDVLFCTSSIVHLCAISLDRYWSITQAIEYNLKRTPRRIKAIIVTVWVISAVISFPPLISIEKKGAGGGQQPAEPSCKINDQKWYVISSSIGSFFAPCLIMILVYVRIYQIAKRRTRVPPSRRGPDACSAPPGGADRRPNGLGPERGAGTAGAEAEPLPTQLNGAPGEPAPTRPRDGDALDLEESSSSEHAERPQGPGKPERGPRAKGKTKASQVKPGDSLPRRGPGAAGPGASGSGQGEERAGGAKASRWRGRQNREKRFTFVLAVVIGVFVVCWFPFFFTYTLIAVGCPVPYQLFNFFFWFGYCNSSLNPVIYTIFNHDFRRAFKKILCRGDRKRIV
Briefly: Displacement of [3H]RX821002 from alpha2 adrenergic receptor in rat brain membrane. The format is cell membranes.

Assay [3] is described as follows: Displacement of [3H]2BFI from I2 imidazoline binding site in rat brain membrane. The class given is cell membranes. Put shortly: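 Rat whole-brain membranes (about 300 µg protein) incubated to equilibrium (30 min, room temperature) with 1 nM [3H]2-BFI and increasing compound concentrations in 50 mM Tris–HCl, 1 mM MgCl2, pH 7.4. Nonspecific binding defined with 10 µM BU224. Filtration, scintillation counting. At least six concentrations; IC50 converted to Ki by Cheng–Prusoff; 3–5 experiments in triplicate.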

The nature of assay [4]: Agonist activity at D2-like receptor in pig striatal membrane assessed as [35S]GTPgammaS binding. The class given is functional, cell membranes, Sus scrofa, Striatum. Put shortly: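 Porcine striatal membranes incubated 60 min at 30 °C in 50 mM Tris–HCl pH 7.4 with GDP, 5 mM MgCl2, 0.1 mM EDTA, 0.2 mM EGTA, 0.2 mM DTT, 150 mM NaCl, 0.2 nM [35S]GTPγS and six compound concentrations. Nonspecific binding defined with unlabeled GTPγS. Filtration, scintillation counting. EC50 by nonlinear regression, three independent experiments. Intrinsic activity set relative to dopamine %Emax = 1.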

The test system of assay [5] is Rattus norvegicus. Briefly: Anxiolytic-like activity in Wistar rat assessed as rearing activity at 0.0149 uM/kg, icv by open field test. The class given is functional. Put shortly:
(§1)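 Male Wistar rats (200–225 g, 8 per group) given ip zolazepam/tiletamine anaesthesia before a cannula was implanted in the right lateral ventricle. Compound given icv at 0.0149 µM/kg; controls received physiological solution. Open field with two photocell rows: lower-row breaks counted as ambulatory episodes, upper-row breaks as rearing. Read-out is the % of episodes in the central area, mean ± SE.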

In assay [6] the test system is Rattus norvegicus. In words: Anxiolytic-like activity in Wistar rat assessed as ambulatory activity at 0.0149 uM/kg, icv by open field test. The class given is functional. Put shortly: as §1
Assay [7] in a line: Displacement of [3H]SCH23390 from dopamine D1-like receptor pig striatal membrane.

`Oc1ccc2oc(C3=NCCN3)cc2c1`: the Ki – broadly, a measure of affinity in units of concentration, obtained from inhibition or displacement – in assay [1] is above 100 µM; in assay [2], 2.95 µM; in assay [3], 0.0881 µM.
`CN1CCN=C1c1cc2cc(O)ccc2o1`: the Ki in assay [1] was above 100 µM.
With `CCN1CCN=C1c1cc2cc(O)ccc2o1`, the Ki in assay [1] was above 100 µM; in assay [2] it was 25.5 µM; in assay [3], above 100 µM.
On to `CCCN1CCN=C1c1cc2cc(O)ccc2o1`, for which the results for the Ki in assay [1], in assay [2] and in assay [3] were 15.8 µM, 3.64 µM and 0.7 µM, respectively.
With `Oc1ccc2cc(C3=NCCN3)oc2c1`, in assay [4], the concentration giving a half-maximal response (EC50) – broadly, the concentration giving half of the maximal effect – was determined as 5.7 µM. Moreover, the inhibitory constant (Ki) in assay [1] is 14.5 µM; in assay [2], 11 µM; in assay [3] it was 0.076 µM.
Turning to `CCCN1CCN=C1c1cc2ccc(O)cc2o1`, the EC50 in assay [4] is 13.3 µM. Also, the Ki in assay [1] was found to be 13.8 µM; in assay [2], 1.92 µM; in assay [3], 2.1 µM.
On to `Oc1cc2cc(C3=NCCN3)oc2cc1O`, for which the Ki in assay [1] is above 100 µM; in assay [2] it was 24.21 µM; in assay [3], 5.69 µM.
In the case of `CCCN1CCN=C1c1cc2cc(O)c(O)cc2o1`, the figures for the Ki in assay [1], in assay [2] and in assay [3] were above 100 µM, 10.16 µM and 28 µM, respectively.
Turning to `Oc1ccc2oc(C3=NCCN3Cc3ccccc3)cc2c1`, the EC50 in assay [4] stood at 6.3 µM. Also, the results for the Ki in assay [1], in assay [2] and in assay [3] were 5 µM, 4.39 µM and 1.1 µM, respectively.
For `Oc1ccc2cc(C3=NCCN3Cc3ccccc3)oc2c1`, the EC50 in assay [4] amounted to 5.8 µM. Further, the figures for the Ki in assay [1], in assay [2] and in assay [3] were 5.66 µM, 2.08 µM and 5.78 µM, respectively. The Activity in the assay with Rattus norvegicus [5] came out at 2%; with Rattus norvegicus [6], 6.3%.
In the case of `Oc1cc2cc(C3=NCCN3Cc3ccccc3)oc2cc1O`, in assay [4], the EC50 amounted to 11.9 µM. Further, the Ki in assay [1] was found to be 18.5 µM; in assay [2] it was 4.43 µM; in assay [3], 10.4 µM.
As to `c1ccc2oc(C3=NCCN3)cc2c1`, the EC50 in assay [4] is 37.7 µM. For the same compound, the Ki came to 47 µM in assay [1] and 0.0034 µM in assay [3].
For the compound `NCCc1ccc(O)c(O)c1` [DOPAMINE], the EC50 in assay [4] was 4.8 µM. Moreover, the Ki in assay [1] was found to be 3.9 µM. In assay [7], the Kd (in general, a measure of binding affinity in units of concentration) is 0.00133 µM.
Consider `N[C@@H](Cc1ccc(O)c(O)c1)C(=O)O` [LEVODOPA], for which the Activity is 2% with Rattus norvegicus [5] and 5.7% in the assay with Rattus norvegicus [6].
